# Screening data: PubChem, Johns Hopkins Ion Channel Center
# Kir21 inh = inhibitors of mouse Kir2.1 inward-rectifier potassium channel | Inward rectifier potassium channel 2 (Mus musculus), P35561 | HEK293-Kir2.1, FluxOR thallium flux fluorescence; active compounds read low | B-score at 10 µM | 310,000 tested, 0.85% active;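 active = fluorescence ratio B-score at or below minus 3 SD of library scores, with starting-brightness B-score within 2 SD, cut at about -4.2 in these data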;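 note: channel flux triggered by added potassium and thallium sulfate stimulus; B-score of peak minus minimum fluorescence over baseline after thallium stimulus; more negative B-score means stronger Kir2.1 block with less thallium influx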
# Target sequence (P35561 whole entry, looked up): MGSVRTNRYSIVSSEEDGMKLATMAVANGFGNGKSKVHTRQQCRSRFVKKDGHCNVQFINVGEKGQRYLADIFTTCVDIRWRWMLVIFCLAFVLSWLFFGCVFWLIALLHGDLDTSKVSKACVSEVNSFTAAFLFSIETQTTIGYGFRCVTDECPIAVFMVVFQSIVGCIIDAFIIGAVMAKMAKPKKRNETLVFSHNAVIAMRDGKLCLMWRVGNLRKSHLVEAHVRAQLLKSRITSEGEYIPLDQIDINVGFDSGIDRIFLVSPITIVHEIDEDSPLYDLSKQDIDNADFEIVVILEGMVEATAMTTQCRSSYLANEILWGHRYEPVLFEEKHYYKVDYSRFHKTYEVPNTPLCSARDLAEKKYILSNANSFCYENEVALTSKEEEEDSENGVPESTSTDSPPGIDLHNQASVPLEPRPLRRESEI
# KCNQ1 pot = potentiators or activators of KCNQ1 channel, primary screen, cell-based, thallium flux, high-throughput; CHO-K1 KCNQ1, thallium flux FluxOR fluorescence; active compounds read high; Potassium voltage-gated channel subfamily KQT member 1 (Homo sapiens), P51787; AID 2648, 2010; B-score at 10 µM; 310,000 tested, 0.35% active;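 active = fluorescence ratio B-score, a plate-corrected score, at least three library SD, with initial intensity B-score within 5 SD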
#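 Assay system: CHO-K1 cells stably expressing KCNQ1; Medium: assay buffer with matched DMSO; Also added: K+/Tl+ depolarizing stimulus; Dosing: single dose; Timing: dye 90 min, compound 20 min, room temperature; Measured by: kinetic FluxOR thallium fluorescence, 10-s 1-Hz baseline, 110-s post-stimulus read; Read-out: peak-minus-minimum fluorescence over initial fluorescence, negative-control normalized, B-scored.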
# KCNK3 block = human KCNK3 channel inhibitors, primary screen, CHO cells, FluxOR thallium flux, B-score | B-score at 10 µM | 340,000 tested, 0.84% active | FluxOR fluorescence; active compounds read low | Potassium channel subfamily K member 3 (Homo sapiens), O14649 | AID 602410, 2012;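 active = B-score under library mean minus 4 SD, starting fluorescence ratio at most library mean plus 5 SD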;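 note: more negative B-score means stronger inhibition of thallium flux through KCNK3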
# hERG rescue = hERG rescue from dofetilide block, primary screen, cell-based, CHO-hERG, FluxOR thallium flux, dofetilide IC70 | Voltage-gated inwardly rectifying potassium channel KCNH2 (Homo sapiens), Q12809 | dofetilide IC70 present | activation (rescue from dofetilide block), less the hit threshold, % at 10 µM | 310,000 tested, 0.51% active;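 active = activation above the mean of controls blocked by dofetilide plus 5 SD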;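 note: thallium influx through hERG after potassium depolarization seen as dye fluorescence rise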
# KCNK9 block = KCNK9 potassium channel inhibitors, primary screen, HEK293 cells, thallium flux | B-score at 10 µM | AID 488922, 2010 | FluxOR thallium flux fluorescence; active compounds read low | Potassium channel subfamily K member 9 (Homo sapiens), Q9NPC2 | 310,000 tested, 1.2% active;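 active = ratio B-score over 3 SD below the library mean, with starting fluorescence within 5 SD of its mean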;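 note: negative B-score means less thallium flux so channel inhibition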
# KCNQ1 block = inhibitors of human KCNQ1 channel, primary screen, cell-based, thallium flux, high-throughput. Potassium voltage-gated channel subfamily KQT member 1 (Homo sapiens), P51787. CHO-K1 KCNQ1, FluxOR thallium flux fluorescence; active compounds read high. B-score at 10 µM. 310,000 tested, 1.3% active. AID 2642, 2010;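 active = compounds whose thallium flux B-score, printed positive for inhibition, exceeds three library SD while starting fluorescence stays within three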;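 note: channel opened by potassium depolarization with thallium stimulus after 20 min compound exposure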
# KCNK9 inh conf = KCNK9 potassium channel inhibitors, confirmation, HEK293 cells, thallium flux, duplicate | shares compounds with KCNK9 block | FluxOR thallium flux fluorescence | inhibition, % at 10 µM | 4,900 tested, 43% active | AID 492992, 2010;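 active = thallium signal inhibited by more than 5 SD of the compound-free buffer control wells, on both duplicate plates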;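 note: 0% = assay buffer control wells without compound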
# Kir2-1 spec = mouse Kir2.1 channel inhibition, confirmation, selectivity assay for KCNK9 modulator project, cell-based, HEK293, thallium flux. shares compounds with KCNK9 block. Kir2.1 cells, FluxOR thallium flux fluorescence. inhibition, % at 10 µM. 4,900 tested, 4% active;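 active = thallium signal drop more than 5 SD beyond the mean of the no-compound control wells, seen in both duplicate plates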;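 note: signal is fluorescence rise after thallium addition divided by baseline fluorescence; plate controls were assay buffer only for no effect and full block by chlorpromazine control for full effect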
# HEK293 Tl ctr = thallium flux in non-induced HEK293 cells, confirmation, counter-screen for KCNK9 inhibitor project, cell-based, second counter screen, non-induced KCNK9-HEK293. inhibition, % at 10 µM. AID 492997, 2010. 4,900 tested, 40% active. shares compounds with KCNK9 block. FluxOR thallium flux;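 active = thallium signal drop beyond 5 SD of the untreated control mean, on both duplicate plates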;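 note: plate controls were buffer only IC0 wells for no effect and SID17386958 at its maximal inhibitory level for full effect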
# Starred values were filed as active, the others as inactive; i = inactive; nt = not tested or not shown. An excerpt weighted towards active compounds, which were near 3.7% of everything screened.
SMILES,Kir21 inh,KCNQ1 pot,KCNK3 block,hERG rescue,KCNK9 block,KCNQ1 block,KCNK9 inh conf,Kir2-1 spec,HEK293 Tl ctr
O=c1[nH]cc([N+](=O)[O-])cc1Br,0.39,i,i,-4,i,i,nt,nt,nt
Cn1nnnc1SCc1ccc(C(=O)Nc2nccs2)cc1,0.04,i,i,-16,i,i,nt,nt,nt
CCC(=O)N(C(=O)CC)N1CCN(c2ccncc2S(=O)(=O)N2CCCCC2)CC1,-1.6,i,i,-11,-9.3*,i,42%*,i,42%*
Cc1ccc(S(=O)(=O)N(CC(=O)O)Cc2ccco2)cc1,0.04,i,i,-7,i,i,nt,nt,nt
O=C(Nc1c(Cl)cccc1Cl)c1ccc(-c2ccccc2)cc1,-1.3,i,i,-1,-8.5*,i,34%*,i,i
Cc1ccc(CSCC(=O)NCc2ccc(F)cc2)cc1,-0.3,i,i,-4,i,i,nt,nt,nt
Brc1ccccc1-c1nnc2sc(Cc3ccccc3)nn12,1.4,i,i,-5,-15*,i,36%*,i,26%*
CCOC(=O)C1(CC2CC2)CCN(Cc2ccc3cccc(F)c3n2)CC1,-3.2,i,i,-6,i,i,i,i,i
O=C(CSc1nc2ccccc2c(=O)n1-c1ccccc1)c1cccc([N+](=O)[O-])c1,-0.76,i,i,-3,i,i,nt,nt,nt
CCOc1ccc(S(=O)(=O)N2CCOCC2)cc1[N+](=O)[O-],0.6,i,i,-17,i,i,nt,nt,nt
O=C(NNC(=S)Nc1ccc(Cl)c(Cl)c1)c1cccc([N+](=O)[O-])c1,-1.4,i,i,-26,i,11*,i,i,i
CCC(C)c1ccc(NC(=O)c2[nH]c(C)c(C(C)=O)c2C)cc1 (stereo not drawn),-0.43,i,i,-5,i,i,nt,nt,nt
CCOc1ccccc1-c1cc(C(=O)N/N=C/c2cccnc2)c2ccccc2n1,1.4,i,i,-6,i,i,nt,nt,nt
CCOC(=O)C1CCN(S(=O)(=O)c2cn(C)cn2)CC1,-1.3,i,i,-3,i,i,nt,nt,nt
Cc1ccc(C)c(N2CCN(S(=O)(=O)c3c(C)noc3C)CC2)c1,1.5,i,i,-1,i,i,i,i,28%*
Cc1cccc(NC(=O)CSc2cc(C)c(C#N)c3nc4ccccc4n23)c1,0.28,i,i,-10,i,i,i,i,i
COc1cccc(NC(=O)N2CCN(c3nc(-c4cccc(OC)c4)cs3)CC2)c1,2,i,i,-16,i,i,nt,nt,nt
CCCCCCCCNc1ccccc1S(=O)(=O)NCc1ccccc1,nt,nt,i,nt,nt,nt,nt,nt,nt
Brc1ccc(OCc2nnc(SCC3CCCCC3)o2)cc1,-2,i,i,-9,-8.8*,i,26%*,i,36%*
CCC1=C/C(=C/c2sc3ccccc3[n+]2CC)CC(C)(C)C1,1.1,i,i,-20,i,i,nt,nt,nt
CC(C)(C)c1ccc(OCCCNCc2ccccc2)cc1,-3.8,i,i,-24,i,i,nt,nt,nt
N#Cc1cnc(SCC(=O)NNC(=O)COc2cccc3ccccc23)nc1N,0.06,i,i,-4,i,i,nt,nt,nt
CCCn1c(=N)n(CC(O)COc2ccc(C)cc2)c2ccccc21 (stereo not drawn),-3.9,i,i,-7,i,i,nt,nt,nt
Cc1ccc(NC(=O)c2cc3ccccc3o2)nc1,-1.1,i,i,-4,i,i,nt,nt,nt
CCn1cnnc1SCC(=O)Nc1ccccc1C(=O)NC1CC1,nt,nt,i,nt,nt,nt,nt,nt,nt
SMILES,Kir21 inh,KCNQ1 pot,KCNK3 block,hERG rescue,KCNK9 block,KCNQ1 block,KCNK9 inh conf,Kir2-1 spec,HEK293 Tl ctr
CCOc1ccc(N2C(=O)C3=C(C(c4ccc(Cl)cc4)=NCCN3)C2c2cccnc2)cc1 (stereo not drawn),0.22,i,i,-10,i,i,nt,nt,nt
CN(C)c1cc(-c2ccc(Br)cc2)oc(=O)c1Cl,0.72,i,i,-4,i,i,nt,nt,nt
O=C(/C=C/c1cn(-c2ccccc2)nc1-c1cccnc1)c1ccco1,-0.56,i,i,-34,i,i,nt,nt,nt
CC1CCCCN1S(=O)(=O)c1ccccc1[N+](=O)[O-] (stereo not drawn),-0.19,i,i,-12,i,i,nt,nt,nt
COc1ccc(NC(C)C(=O)Nc2ccc(C#N)cc2)cc1Cl (stereo not drawn),-1.1,i,i,-12,i,i,nt,nt,nt
Cc1ccc(Sc2c(C#N)c(-c3ccccc3)nn2C)cc1,0.07,i,i,-15,-9.8*,6*,56%*,i,40%*
CCCN1C(=O)c2ccccc2NC1c1ccc(Br)cc1 (stereo not drawn),-0.68,i,i,-4,i,i,nt,nt,nt
CCOC(=O)C1CCN(Cc2cc(Cl)c3ccccc3c2O)CC1,1,i,i,0,i,i,i,i,i
CC(=O)c1ccc(OCc2cc(C(=O)N3CCC(c4ccncc4)CC3)no2)cc1,-1.1,i,i,-15,i,i,nt,nt,nt
Cc1ccccc1N1CCN(c2ncnc3scc(-c4cccs4)c23)CC1,0.24,i,i,-18,-14*,i,44%*,i,i
CN(CC(=O)NC1CCCCCCC1)S(=O)(=O)c1cccc2cccnc12,0.03,i,i,-6,i,i,i,i,i
